Laboratory results from ChEMBL document CHEMBL5647683 (Oncogene, 2008).
Calls of active or inactive are those of the source. The rule behind the calls is not given here.

Tests used:
Homo sapiens = organism: Homo sapiens; assay: Inhibition of AMPK (unknown origin) assessed as remaining activity relative to control; values are per cent of control
Mus musculus [1] = assay: In vivo inhibition of HER2 phosphorylation in EGFR L858R/T790M mutant driven lung cancer mouse model at 20 mg/kg, po measured after 48 hrs by immunohistochemical staining; type: functional, organism-based
In short: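 Doxycycline-maintained L858R/T790M EGFR bitransgenic mice, three per group, received 20 mg/kg by gavage, alone or with 2 mg/kg intraperitoneal rapamycin, three times at 24 h intervals. Mice were killed 1 h after the last dose, about 48 h from the start. Lung sections immunostained for phosphorylated receptors; littermates served as controls.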

NIH3T3 [2] = assay: Inhibition of human EGFR mutant R108K phosphorylation at Y1173 residue expressed in mouse NIH3T3 cells at 1 to 10000 nM incubated for 2 hrs by immunoblot analysis; type: cell-based; conditions: dose 1-10000 nM
[3] = AUC(0-24hrs) in human NCI-N87 cells xenografted athymic NMRI-nu/nu female mouse at 20 mg/kg, po administered daily for 25 days by LC-MS-MS method; type: ADME, organism-based; conditions: in vivo, time 25 day
[4] = molecular target: Serine/threonine-protein kinase Nek6 (Homo sapiens) (UniProt Q9HC98); assay: Inhibition of NEK6 (unknown origin) assessed as remaining activity relative to control; values are per cent of control
[5] = molecular target: Dual specificity mitogen-activated protein kinase kinase 1 (Homo sapiens) (UniProt Q02750); assay: Inhibition of MKK1 (unknown origin) assessed as remaining activity relative to control; values are per cent of control
[6] = Cmax in human MDA-MB-453 cells xenografted athymic NMRI-nu/nu female mouse at 20 mg/kg, po administered daily for 25 days by LC-MS-MS method; type: ADME, organism-based; conditions: in vivo, time 25 day
[7] = molecular target: Serine/threonine-protein kinase Nek2 (Homo sapiens) (UniProt P51955); assay: Inhibition of NEK2A (unknown origin) assessed as remaining activity relative to control; values are per cent of control
[8] = molecular target: Tyrosine-protein kinase CSK (Homo sapiens) (UniProt P41240); assay: Inhibition of CSK (unknown origin) assessed as remaining activity relative to control; values are per cent of control
[9] = molecular target: Dual specificity tyrosine-phosphorylation-regulated kinase 1A (Homo sapiens) (UniProt Q13627); assay: Inhibition of DYRK1a (unknown origin) assessed as remaining activity relative to control; values are per cent of control
[10] = molecular target: Serine/threonine-protein kinase Sgk1 (Homo sapiens) (UniProt O00141); assay: Inhibition of SGK (unknown origin) assessed as remaining activity relative to control; values are per cent of control
HT-29 = assay: Antitumor activity against human HT-29 cells xenografted athymic NMRI-nu/nu female mouse as reduction in tumor volume at 20 mg/kg, po administered daily for 25 days relative to control; type: functional; conditions: time 25 day
[11] = Cmax in human NCI-N87 cells xenografted athymic NMRI-nu/nu female mouse at 20 mg/kg, po administered daily for 25 days by LC-MS-MS method; type: ADME, organism-based; conditions: in vivo, time 25 day
A-431 = assay: In vivo inhibition of EGFR in human A-431 cells xenografted athymic NMRI-nu/nu female mouse as reduction in AKT phosphorylation at 20 mg/kg, po administered daily for 25 days by immunohistochemical staining; type: functional, organism-based; conditions: time 25.0 day
In short: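 A431 flank xenografts in female NMRI-nu/nu mice dosed daily by oral gavage in HP-β-CD/acetic acid/Natrosol vehicle. Tumors collected 6 h after the last dose. Sections immunostained for phospho-EGFR and phospho-AKT.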

MDA-MB-453 = assay: Antitumor activity against human MDA-MB-453 cells xenografted athymic NMRI-nu/nu female mouse as reduction in tumor volume at 20 mg/kg, po administered daily for 25 days relative to control; type: functional; conditions: time 25 day
In short: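 Female athymic NMRI-nu/nu mice (5–6 weeks, 21–31 g) given 1–5×10⁶ cells into the right flank; MDA-MB-453 tumors started from fresh 2×2×2 mm fragments. At 40–130 mm³, tumors were randomized to weight-based daily oral gavage (10 ml/kg; 1.8% HP-β-CD, 5% acetic acid (10%), 0.5% Natrosol) or vehicle. Caliper measurement 3×/week, volume π/6×L×W². Expressed as cumulative treated/control volume ratio; one-way ANOVA with Dunnett's test.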

Mus musculus [12] = assay: Antitumor activity against EGFR L858R/T790M mutant driven lung cancer mouse model assessed as increase in tissue space at 20 mg/kg, po administered daily for 2 weeks by IHC staining based analysis; type: functional, organism-based
NIH3T3 [13] = assay: Inhibition of colony formation in EGFR mutant R108K expressing mouse NIH3T3 cells assessed as number of colonies at 1 to 10000 nM incubated for 2 week by soft agar assay; type: functional, cell-based; conditions: dose 1-10000 nM, time 2.0 weeks
In short: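 NIH-3T3 cells expressing wild-type or mutant EGFR suspended in top agar (DMEM, 10% calf serum, 0.4% agar) over 0.5% agar bottom layer; drug added to top layer; wild-type cells supplemented with 100 ng/ml EGF. Triplicate plating, 2-week incubation; colonies counted from 10 fields photographed at ×4; values normalized to untreated.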

[14] = molecular target: Rho-associated protein kinase 2 (Homo sapiens) (UniProt O75116); assay: Inhibition of ROCK-II (unknown origin) assessed as remaining activity relative to control; values are per cent of control
[15] = molecular target: Dual specificity tyrosine-phosphorylation-regulated kinase 1A (Homo sapiens) (UniProt Q13627); assay: Inhibition of DYRK1alpha (unknown origin) assessed as remaining activity relative to control; values are per cent of control

Sequence of Serine/threonine-protein kinase Sgk1 (Homo sapiens) (O00141 whole entry): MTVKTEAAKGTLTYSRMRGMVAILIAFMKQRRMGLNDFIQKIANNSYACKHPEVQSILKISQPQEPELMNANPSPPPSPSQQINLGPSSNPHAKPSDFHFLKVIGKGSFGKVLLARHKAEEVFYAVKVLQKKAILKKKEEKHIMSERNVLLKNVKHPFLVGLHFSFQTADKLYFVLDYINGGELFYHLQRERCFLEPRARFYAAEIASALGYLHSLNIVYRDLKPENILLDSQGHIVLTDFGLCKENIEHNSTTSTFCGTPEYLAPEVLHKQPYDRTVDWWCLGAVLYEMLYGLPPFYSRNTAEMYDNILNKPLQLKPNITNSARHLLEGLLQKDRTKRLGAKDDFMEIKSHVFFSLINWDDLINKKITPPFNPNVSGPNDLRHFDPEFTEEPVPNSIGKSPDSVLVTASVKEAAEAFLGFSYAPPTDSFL
Sequence of Dual specificity mitogen-activated protein kinase kinase 1 (Homo sapiens) (Q02750 whole entry): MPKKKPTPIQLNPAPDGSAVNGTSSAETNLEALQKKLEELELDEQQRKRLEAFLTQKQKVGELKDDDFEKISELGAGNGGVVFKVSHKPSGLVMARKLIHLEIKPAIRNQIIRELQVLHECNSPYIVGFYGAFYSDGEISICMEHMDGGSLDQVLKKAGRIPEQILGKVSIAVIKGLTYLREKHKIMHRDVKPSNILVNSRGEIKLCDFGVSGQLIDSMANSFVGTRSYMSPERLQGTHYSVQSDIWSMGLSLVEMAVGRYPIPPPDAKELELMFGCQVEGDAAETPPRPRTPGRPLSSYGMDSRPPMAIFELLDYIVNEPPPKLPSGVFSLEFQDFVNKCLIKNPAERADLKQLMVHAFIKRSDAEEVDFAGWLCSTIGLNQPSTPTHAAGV
Sequence of Tyrosine-protein kinase CSK (Homo sapiens) (P41240 2-450 limits assumed): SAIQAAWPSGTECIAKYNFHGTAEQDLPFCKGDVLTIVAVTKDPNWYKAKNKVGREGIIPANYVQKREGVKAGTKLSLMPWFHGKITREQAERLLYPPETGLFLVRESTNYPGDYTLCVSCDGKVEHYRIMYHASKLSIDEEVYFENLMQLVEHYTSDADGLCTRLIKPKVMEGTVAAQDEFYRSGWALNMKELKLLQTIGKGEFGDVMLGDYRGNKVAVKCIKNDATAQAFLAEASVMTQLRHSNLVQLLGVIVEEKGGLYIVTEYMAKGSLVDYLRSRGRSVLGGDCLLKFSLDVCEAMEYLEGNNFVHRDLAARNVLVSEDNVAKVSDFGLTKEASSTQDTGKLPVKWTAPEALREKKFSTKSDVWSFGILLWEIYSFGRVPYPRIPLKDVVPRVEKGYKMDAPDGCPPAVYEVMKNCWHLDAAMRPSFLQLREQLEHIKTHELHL
Sequence of Rho-associated protein kinase 2 (Homo sapiens) (O75116 whole entry, looked up): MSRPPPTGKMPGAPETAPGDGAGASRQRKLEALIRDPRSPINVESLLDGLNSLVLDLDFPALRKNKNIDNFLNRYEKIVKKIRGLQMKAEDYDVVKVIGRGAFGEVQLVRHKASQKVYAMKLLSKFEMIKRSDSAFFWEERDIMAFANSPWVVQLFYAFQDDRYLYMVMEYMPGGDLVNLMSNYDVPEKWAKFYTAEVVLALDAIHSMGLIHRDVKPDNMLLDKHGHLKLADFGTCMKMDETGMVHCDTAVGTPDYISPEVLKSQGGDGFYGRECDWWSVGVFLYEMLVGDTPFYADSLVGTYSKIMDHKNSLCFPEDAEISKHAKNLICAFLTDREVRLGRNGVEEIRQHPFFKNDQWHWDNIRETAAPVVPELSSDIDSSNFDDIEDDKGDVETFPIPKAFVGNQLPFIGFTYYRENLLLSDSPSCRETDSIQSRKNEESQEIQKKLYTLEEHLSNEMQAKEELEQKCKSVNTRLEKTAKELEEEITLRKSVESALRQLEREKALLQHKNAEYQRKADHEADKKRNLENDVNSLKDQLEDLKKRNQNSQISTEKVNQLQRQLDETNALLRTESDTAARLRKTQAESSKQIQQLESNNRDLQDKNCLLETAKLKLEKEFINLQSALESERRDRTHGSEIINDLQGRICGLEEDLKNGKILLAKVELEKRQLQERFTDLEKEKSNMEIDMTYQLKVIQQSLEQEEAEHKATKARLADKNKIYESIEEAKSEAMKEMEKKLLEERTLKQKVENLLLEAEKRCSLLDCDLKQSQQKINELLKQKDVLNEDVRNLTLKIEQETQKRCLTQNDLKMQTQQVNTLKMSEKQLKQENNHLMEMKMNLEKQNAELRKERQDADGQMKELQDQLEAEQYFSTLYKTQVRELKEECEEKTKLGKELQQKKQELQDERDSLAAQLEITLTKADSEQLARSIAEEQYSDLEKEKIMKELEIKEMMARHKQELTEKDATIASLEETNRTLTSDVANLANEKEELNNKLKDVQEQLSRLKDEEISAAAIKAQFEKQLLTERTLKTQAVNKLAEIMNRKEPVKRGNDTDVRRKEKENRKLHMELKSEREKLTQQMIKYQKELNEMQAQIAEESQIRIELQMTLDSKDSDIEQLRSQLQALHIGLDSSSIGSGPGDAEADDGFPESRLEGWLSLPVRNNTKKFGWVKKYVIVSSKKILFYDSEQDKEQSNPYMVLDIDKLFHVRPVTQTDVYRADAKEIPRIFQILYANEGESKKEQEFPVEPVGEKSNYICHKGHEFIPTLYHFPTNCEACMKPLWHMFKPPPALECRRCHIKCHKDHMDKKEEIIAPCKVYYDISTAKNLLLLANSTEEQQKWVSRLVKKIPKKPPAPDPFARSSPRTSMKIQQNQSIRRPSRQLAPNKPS
Sequence of Serine/threonine-protein kinase Nek2 (Homo sapiens) (P51955 whole entry): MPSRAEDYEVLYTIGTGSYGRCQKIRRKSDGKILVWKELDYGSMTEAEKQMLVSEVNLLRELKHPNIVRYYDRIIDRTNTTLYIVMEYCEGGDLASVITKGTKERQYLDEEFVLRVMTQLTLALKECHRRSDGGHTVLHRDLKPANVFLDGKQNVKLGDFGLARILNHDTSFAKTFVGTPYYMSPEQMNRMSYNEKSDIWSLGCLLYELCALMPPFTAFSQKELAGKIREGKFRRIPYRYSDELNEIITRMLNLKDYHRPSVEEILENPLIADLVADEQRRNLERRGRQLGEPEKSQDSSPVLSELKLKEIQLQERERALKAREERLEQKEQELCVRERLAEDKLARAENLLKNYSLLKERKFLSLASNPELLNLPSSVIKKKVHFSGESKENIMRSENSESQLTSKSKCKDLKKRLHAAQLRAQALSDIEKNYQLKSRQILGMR
Sequence of Serine/threonine-protein kinase Nek6 (Homo sapiens) (Q9HC98 whole entry): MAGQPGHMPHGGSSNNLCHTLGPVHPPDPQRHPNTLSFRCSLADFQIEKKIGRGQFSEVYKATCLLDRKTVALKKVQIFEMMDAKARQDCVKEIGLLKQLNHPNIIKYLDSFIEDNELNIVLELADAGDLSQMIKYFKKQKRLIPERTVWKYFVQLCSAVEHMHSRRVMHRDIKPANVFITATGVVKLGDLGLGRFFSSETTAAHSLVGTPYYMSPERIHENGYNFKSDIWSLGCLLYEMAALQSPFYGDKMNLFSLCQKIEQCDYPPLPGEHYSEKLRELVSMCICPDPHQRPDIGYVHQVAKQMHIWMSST

CN(C)C/C=C/C(=O)Nc1cc2c(Nc3ccc(F)c(Cl)c3)ncnc2cc1O[C@H]1CCOC1 [AFATINIB]
residual activity (Homo sapiens): 75% | Activity (Mus musculus [1]): Active | inhibition (NIH3T3 [2]): Active | AUC at 600 h [3]: 1.07 µM·h | residual activity [4]: 95% | residual activity [5]: 86% | Cmax [6]: 83 nM | residual activity [7]: 94% | residual activity [8]: 46% | residual activity [9]: 40% | residual activity [10]: 72% | T/C (HT-29): 38% | Cmax [11]: 80 nM | inhibition (A-431): Active | T/C (MDA-MB-453): 3% | Activity (Mus musculus [12]): Active | inhibition (NIH3T3 [13]): Active | residual activity [14]: 91% | residual activity [15]: 64%
